# Screening data from PubChem BioAssay.
# Most compounds without a hit are left out; they make up all but 3.5% or so of the library.
# MrgX1 antag: antagonists of human MrgX1 receptor, primary screen, HEK293 cells, Fluo-4 calcium flux. B-score at 10 µM. AID 588676, 2011. BAM8-22 antagonism; hits give low values. 310,000 compounds, 1.3% hits;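 active means calcium-response B-score plate-corrected more than 3 library SD below zero, starting fluorescence within 5 deviations, no agonist response on first addition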;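 further: peak minus trough fluorescence over baseline after final BAM8-22 challenge near maximal dose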
# Target sequence (Q96LB2 whole entry, looked up): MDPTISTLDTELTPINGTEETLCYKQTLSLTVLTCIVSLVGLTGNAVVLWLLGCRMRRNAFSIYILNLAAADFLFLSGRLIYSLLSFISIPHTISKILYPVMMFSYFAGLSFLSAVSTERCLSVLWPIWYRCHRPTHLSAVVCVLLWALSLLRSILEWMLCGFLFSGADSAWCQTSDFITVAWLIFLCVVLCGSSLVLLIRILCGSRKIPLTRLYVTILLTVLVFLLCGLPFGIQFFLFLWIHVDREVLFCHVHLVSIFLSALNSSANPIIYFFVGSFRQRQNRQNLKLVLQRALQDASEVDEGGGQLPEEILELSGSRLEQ
# MrgX1 allo act: positive allosteric modulators of MrgX1, primary screen, HEK293 cells, Fluo-4 calcium flux. 310,000 compounds, 0.63% hits. AID 588675, 2011. FDSS; hits give high values. B-score at 10 µM;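 active means plate-corrected calcium response at least 3 library SD above typical, normal starting fluorescence, not activating the receptor alone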;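 further: compound read alongside a low EC10 to EC30 dose of BAM8-22 agonist; peak minus trough fluorescence over baseline measured at the second addition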
# RGS4 inh: RGS4 inhibitors, primary screen, cell-based, HEK293 M3R inducible RGS4, calcium flux; Fluo-4 calcium flux; hits give high values; triggered by carbachol at its EC20; B-score at 10 µM; 310,000 compounds, 0.45% hits; AID 463165, 2010;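 active means B-score, a plate-corrected calcium signal, over three deviations above library mean, with baseline fluorescence within five deviations of library mean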;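 further: RGS4 expression induced by doxycycline in cells with stable M3 receptor; B-score is computed from the integrated fluorescence ratio over baseline after carbachol; higher B-score means a larger calcium signal and so more RGS4 inhibition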
# Target sequence (P49798 whole entry, looked up): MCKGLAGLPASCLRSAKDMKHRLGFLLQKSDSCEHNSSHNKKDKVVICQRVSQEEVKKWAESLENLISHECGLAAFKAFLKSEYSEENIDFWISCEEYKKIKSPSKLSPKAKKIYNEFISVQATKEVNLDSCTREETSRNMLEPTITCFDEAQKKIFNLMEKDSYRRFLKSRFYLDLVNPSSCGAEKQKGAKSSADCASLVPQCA
# MrgX1 agonist: agonists of human MrgX1 receptor, primary screen, HEK293 cells, Fluo-4 calcium flux | Fluo-4 calcium fluorescence, agonist mode; hits give high values | Mas-related G-protein coupled receptor member X1 (Homo sapiens), Q96LB2 | 310,000 compounds, 0.44% hits | B-score at 10 µM;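 active means calcium response B-score plate-corrected fluorescence ratio at least 3 library SD, with starting fluorescence B-score inside 5 SD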
#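 System – MrgX1-expressing HEK293 cells · Incubation – cells plated overnight, dye loaded 0.5 h 37 °C, 0.5 h room temperature · Technique – kinetic Fluo-4 NW fluorescence of intracellular calcium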
# RGS4 act: RGS4 potentiators or activators, primary screen, cell-based, HEK293 M3R inducible RGS4, calcium flux. carbachol calcium flux Fluo4; hits give low values. B-score at 10 µM. 310,000 compounds, 0.92% hits;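 active means B-score of the integrated calcium signal more than 4 SD below the library mean, with starting fluorescence not abnormally high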;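 further: negative B-score means reduced calcium response which marks RGS4 activation or potentiation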
#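 test system = HEK293 cells with stable M3R and inducible RGS4 | schedule = recording 10 s baseline at 1 Hz, 100 s post-agonist | technique = Fluo4-AM (2 µM) calcium-flux fluorescence, kinetic read | measure = Agonist-evoked peak-minus-minimum fluorescence over baseline, integrated ratio, B score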
# Active calls of the source: *; i = inactive; x = not tested or not shown.
SMILES,MrgX1 antag,MrgX1 allo act,RGS4 inh,MrgX1 agonist,RGS4 act
O=[N+]([O-])c1cc([N+](=O)[O-])c(N2CCOCC2)cc1NCc1ccccc1,-9.6*,i,i,i,i
CCOc1ccccc1CNCC1CCCO1 (stereo not drawn),i,i,i,i,i
Cc1ccc(-n2nc(C)c3c2OC(N)=C(C#N)C3c2ccncc2)cc1 (stereo not drawn),i,i,i,i,i
CC1CC(C)CN(C(=O)CCNC(=O)c2ccccc2Cl)C1 (stereo not drawn),i,i,i,i,i
O=C(CSc1nnnn1C1CCCC1)Nc1ccccc1F,i,i,i,i,i
COC(=O)Cn1ncc(N2CC(C)OC(C)C2)c(Cl)c1=O (stereo not drawn),i,i,i,i,i
CCOC(=O)CSc1nc(-c2ccccc2)nc2c1oc1ccccc12,i,i,i,i,-7.3*
CCc1ccc2nc(Nc3ccc(OC)cc3OC)c(C#N)cc2c1,i,i,i,i,i
O=C1C2C3C=CC(C3)C2C(=O)N1/N=C/c1cn(Cc2ccc(F)cc2)c2ccccc12 (stereo not drawn),i,i,i,i,-8*
CCC(=O)O[C@]1(C(=O)SCF)[C@H](C)C[C@H]2[C@@H]3C[C@H](F)C4=CC(=O)C=C[C@]4(C)[C@@]3(F)[C@@H](O)C[C@@]21C,-6.2*,i,i,i,i
Cc1cc(NS(=O)(=O)c2ccc(Nc3nc(-c4sc(NC(=O)c5ccccc5)nc4C)cs3)cc2)no1,i,i,i,i,-11*
CC12CCC(C/C1=N\OC(=O)c1c(F)cccc1F)C2(C)C (stereo not drawn),i,i,i,54*,i
C=CCN(CC(O)c1cccc([N+](=O)[O-])c1)C(C)CCc1ccccc1 (stereo not drawn),i,16*,i,i,i
CCCCOc1ccc(Br)cc1/C(C)=N/NC1=NCCN1,i,i,i,i,-8.1*
CC(C)CC(=O)NCCCCc1ccccc1,i,i,i,i,i
O=[N+]([O-])c1ccc2nc(NS(=O)(=O)c3ccccc3[N+](=O)[O-])sc2c1,i,10*,i,i,i
CC(=O)Nc1cccc(/C(C)=N\NC(=O)c2ccc(Cn3nc([N+](=O)[O-])c(Cl)c3C)o2)c1,i,i,i,i,i
Cc1ccc(Nc2nc(/N=C/NO)n[nH]2)cc1C,i,i,i,i,i
CC1CCN(Cc2nnnn2CCCC(=O)NCCc2cnn(C)c2)CC1,i,i,i,i,i
CC(=O)Nc1ccc(NC(=O)CSc2nnc(NC(=O)c3ccc(Br)o3)s2)cc1,i,i,i,i,i
O=C(Nc1cccc([N+](=O)[O-])c1)c1cc2ccccc2cc1O,-4.8*,i,i,i,i
COc1cc2ccccc2nn1,i,i,i,i,i
CC(C#N)Sc1nnc(-c2ccccc2F)n1C1CC1 (stereo not drawn),i,i,i,i,i
CCn1c(Cl)c(C=O)s/c1=N\S(=O)(=O)c1ccccc1,i,i,i,31*,i
Cc1ccc2[nH]c(=O)c(C(c3nnnn3Cc3ccccc3)N3CCc4ccccc43)cc2c1 (stereo not drawn),i,i,i,i,i
SMILES,MrgX1 antag,MrgX1 allo act,RGS4 inh,MrgX1 agonist,RGS4 act
COc1ccc(Cl)cc1C(=O)N1CCN(Cc2ccc3c(c2)OCO3)CC1,i,i,i,i,i
Cc1ccc(S(=O)(=O)CC#CCOC(=O)c2ccc([N+](=O)[O-])cc2)cc1,i,i,i,43*,i
CC(Sc1nc(C(C)(C)C)cc(-c2ccccc2)c1C#N)C(=O)Nc1ccccc1 (stereo not drawn),i,i,i,i,i
CCOC(=O)c1cnc(Nc2nc3ccccc3o2)nc1CSC(=S)N(CC)CC,i,i,i,i,i
O=C(CSC1=NS(=O)(=O)c2cc(F)ccc2N1)NCc1ccccc1Cl,i,i,i,i,i
CC1(C)Cc2c(C#N)c(NC3CCCCC3)nc(-c3ccco3)c2CO1,i,i,i,29*,i
COc1ccc2[nH]cc(C=O)c2c1,i,i,i,i,i
Cc1cc(C)cc(N(CCC#N)C(=O)COC(=O)c2nc3nc(C)cc(C)n3n2)c1,i,i,i,i,i
Cc1cccc(C)c1-n1c(C)cc(/C=N\Nc2ccc([N+](=O)[O-])cn2)c1C,-5*,i,i,i,i
CCN(CC)CCNC(=O)CSc1c2c(nc3cc(Cl)ccc13)CCCC2,i,i,i,i,-7.3*
O=C(CSc1ncnc2ccccc12)NCC(=O)c1ccccc1,i,i,i,i,i
COc1ccc(CNC(=O)CN(C)S(=O)(=O)c2ccc(Cl)cc2)cc1,i,i,i,i,i
COc1ccccc1OCCCOc1ccc(/C=C2\SC(=O)NC2=O)cc1OC,i,i,i,i,-7.7*
Cc1ccc(OCC(=O)NNC(=O)C2CCN(c3ncnc4sc(C)c(C)c34)CC2)cc1,i,i,i,i,i
C#CCOCCOCCOCCNc1nc(N2CCN(C(=O)CCCCCCCCCCNC(=O)[C@@H](CCC(=O)O)n3cc(CCCCCN)nn3)CC2)nc(N2CCN(C(=O)CCCCCCCCCCNC(=O)[C@H]([C@@H](C)CC)n3cc(CCCCCN)nn3)CC2)n1,i,i,x,i,x
O=C(NC(=S)N1CCCCC1c1cccnc1)c1ccc(Br)cc1 (stereo not drawn),i,i,i,i,i
COC(=O)c1cccc(NC(=O)c2ccc3c(c2)C(=O)N(Cc2cccnc2)C3=O)c1,i,i,i,i,i
COCCCNCCOc1ccc(C)cc1[N+](=O)[O-],-4.9*,i,i,i,i
O=C(/C=C/c1ccc([N+](=O)[O-])s1)N1CCCC1,-4.6*,i,i,i,i
O=C(NCCCO)c1nnc(Cc2c(F)cccc2Cl)o1,i,i,i,i,i
CC(C)(C)c1cc(C(=O)NNC(=O)Nc2ccccc2)n(Cc2ccccc2)n1,-4.9*,i,i,i,i
CNC(=O)CSc1nnc(-c2ccncc2)n1Cc1ccccc1,i,i,i,i,i
O=C(NNC(=O)C1CC1c1ccccc1)Nc1cccc(Cl)c1 (stereo not drawn),-5.4*,i,i,i,i
C=CCN1C(=O)c2ccc(C(=O)N(CCC)CC(=O)Nc3ccccc3C)cc2C1=O,i,i,i,i,i
NCCCCCc1nnc(SCc2ccc(Cl)c(Cl)c2)o1,i,i,i,i,-7.1*
